Results taken from article PMC6044926 (ACS Omega, 2017).
Positions count from the first letter of the chain named. Numbers in names are those of the source. Where “and” joins values, the source holds several entries; their conditions need not be identical. Equal entries are not always repeated. Entries after “also recorded” stand apart in the source; their conditions may differ.

Assays:
TPMT*6 (Y180F) [1] = molecular target: T1, TPMT*6 (Y180F) (Homo sapiens, UniProt P51580, Y180F); assay: Thermal denaturation by CD at 222 nm in the presence of ligand, TPMT*6; format: binding
T1 sequence (P51580 1-245 Y180F): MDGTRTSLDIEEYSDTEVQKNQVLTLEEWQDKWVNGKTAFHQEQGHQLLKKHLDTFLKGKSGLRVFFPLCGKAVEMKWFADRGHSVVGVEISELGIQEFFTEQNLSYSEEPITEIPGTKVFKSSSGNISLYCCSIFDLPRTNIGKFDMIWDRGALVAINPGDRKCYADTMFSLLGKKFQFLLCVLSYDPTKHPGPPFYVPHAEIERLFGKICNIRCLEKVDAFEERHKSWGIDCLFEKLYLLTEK
Outline: (§1)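 Far-UV CD thermal unfolding at 222 nm, 18 to 80 °C in 2° steps, 10 scans over 60 s per step. Sample was 3 μM purified recombinant TPMT in 20 mM potassium phosphate pH 7.3, 75 mM NaCl, 2% glycerol, 0.5 mM TCEP, 4 mm cuvette. Run without ligand, with 30 μM SAM, or with 60 μM ANS. Tm fitted from three independent measurements.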

TPMTwt [2] = molecular target: T2, TPMTwt (Homo sapiens, UniProt P51580); assay: ITC binding of SAM and ANS to TPMTwt; details: dissociation constant, 25 °C
T2 sequence (P51580 1-245): T1 sequence (P51580 1-245 Y180F) with F180Y
Outline: (§2)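 Isothermal titration calorimetry at 25 °C (reference power 7 μcal s−1) of ~50 μM His-tag-cleaved recombinant human TPMT (residues 1–245; E. coli BL21-CodonPlus(DE3)-RIL; Ni-NTA and gel filtration). Thirteen injections per run, at least three runs per variant–ligand pair, fitted to a binding model.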

TPMT*8 (R215H) [3] = molecular target: T3, TPMT*8 (R215H) (Homo sapiens, UniProt P51580, R215H); assay: ITC binding of SAM and ANS to TPMT*8
T3 sequence (P51580 1-245 R215H): T1 sequence (P51580 1-245 Y180F) with F180Y, R215H
Outline: as §2

TPMT*6 (Y180F) [4] = molecular target: T1, TPMT*6 (Y180F); assay: ITC binding of SAM and ANS to TPMT*6
Outline: as §2

TPMTwt [5] = molecular target: T2, TPMTwt; assay: Thermal denaturation by CD at 222 nm in the presence of ligand, TPMTwt; format: binding
Outline: as §1

TPMT*8 (R215H) [6] = molecular target: T3, TPMT*8 (R215H); assay: Thermal denaturation by CD at 222 nm in the presence of ligand, TPMT*8; format: binding
Outline: as §1

TPMTwt [7] = molecular target: T2, TPMTwt; assay: Thermal denaturation monitored as ANS fluorescence emission at 475 nm, TPMTwt; format: binding; details: ANS emission at 475 nm, ANS in 20-fold molar excess (60 μM)
Outline: (§3)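 Scanned 18 to 80 °C in 2° steps. Excitation 360 nm, emission 400–600 nm. Tm taken from the relative change in maximum intensity at 475 nm, three independent measurements.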

TPMT = molecular target: T4, TPMT (Homo sapiens, UniProt P51580); assay: ANS and SAM binding to TPMT, all investigated variants; details: dissociation constant, ANS, ITC (fluorescence and ITC)
T4 sequence (P51580 1-245): T1 sequence (P51580 1-245 Y180F) with F180Y
Outline: as §2

TPMT*6 (Y180F) [8] = molecular target: T1, TPMT*6 (Y180F); assay: Thermal denaturation monitored as ANS fluorescence emission at 475 nm, TPMT*6; format: binding; details: ANS emission at 475 nm, ANS in 20-fold molar excess (60 μM)
Outline: as §3

TPMT*8 (R215H) [9] = molecular target: T3, TPMT*8 (R215H); assay: Thermal denaturation monitored as ANS fluorescence emission at 475 nm, TPMT*8; format: binding; details: ANS emission at 475 nm, ANS in 20-fold molar excess (60 μM)
Outline: as §3

[10] = Thermal denaturation of the TPMT variants by CD at 222 nm, no ligand; format: physicochemical, human; details: 3 μM protein, pH 7.3
Outline: as §1

[11] = TPMT enzyme activity on purified recombinant protein, 6-MP as substrate; format: biochemical, human; details: 6-MP as thiopurine substrate
Outline: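 Activity of purified recombinant TPMT measured as rate of 6-methyl-mercaptopurine formation from 6-MP, with 14C-labelled S-adenosyl-L-methionine as methyl donor, following an earlier published protocol.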

[12] = cited from earlier work
[13] = SAM in 10-fold molar excess (30 μM), 3 μM protein
[14] = CD at 222 nm, ANS in 20-fold molar excess (60 μM), 3 μM protein

In the case of C[S+](CC[C@H](N)C(=O)[O-])C[C@H]1O[C@@H](n2cnc3c(N)ncnc32)[C@H](O)[C@@H]1O (stereo partly shown) [SAM, S-adenosylmethionine], the “thermal melting temperature, circular dichroism, +SAM” value (shortened to “thermal melting temperature … +SAM”) (TPMT*6 (Y180F) [1]; [13]) is reported as 40.5 ± 0.5 °C, the Kd (TPMTwt [2]; SAM) is reported as 2200 ± 700 nM and the Kd (TPMT*8 (R215H) [3]) is reported as 1500 ± 100 nM. For the same molecule, the Kd (TPMT*6 (Y180F) [4]) was 1800 ± 500 nM, the “thermal melting temperature … +SAM” value (TPMTwt [5]; [13]) was 46.8 ± 0.5 °C and the “thermal melting temperature … +SAM” value (TPMT*8 (R215H) [6]; [13]) was 47.3 ± 0.3 °C.

For O=S(=O)(O)c1cccc2cccc(Nc3ccccc3)c12 [ANS, 8-anilinonaphthalene-1-sulfonic acid], the “thermal melting temperature, +ANS” value (TPMT*6 (Y180F) [1]; [14]) was 48.6 °C and 48.6 ± 0.7 °C, the “increase of Tm on addition of ANS” value (TPMT*6 (Y180F) [1]; CD at 222 nm, versus no ligand) was 7.2 °C and the Kd (TPMTwt [2]; ANS) was 219 ± 58 nM. The “thermal melting temperature, fluorescence, +ANS” value (TPMTwt [7]) was 54.1 °C and 54.1 ± 0.5 °C, the Kd (TPMT) was ~200 nM and 200 nM and the Kd (TPMT*8 (R215H) [3]) was 202 ± 11 nM. The Kd (TPMT*6 (Y180F) [4]) was 187 ± 32 nM, the “thermal melting temperature, +ANS” value (TPMTwt [5]; [14]) was 53.8 °C and 53.8 ± 0.5 °C and the “increase of Tm on addition of ANS” value (TPMTwt [5]; CD at 222 nm, versus no ligand) was 7.4 °C. The “thermal melting temperature, fluorescence, +ANS” value (TPMT*6 (Y180F) [8]) was 49.6 °C and 49.6 ± 0.4 °C, the “thermal melting temperature, +ANS” value (TPMT*8 (R215H) [6]; [14]) was 51.5 °C and 51.5 ± 0.4 °C and the “increase of Tm on addition of ANS” value (TPMT*8 (R215H) [6]; CD at 222 nm, versus no ligand) was 5.0 °C. The “thermal melting temperature, fluorescence, +ANS” value (TPMT*8 (R215H) [9]) was 54.1 °C and 54.1 ± 0.3 °C.

B1: TPMT*6: naturally occurring TPMT variant, Y180F, purified recombinant protein (protein, UniProt P51580 1-245, looked up, variant Y180F)
Thiopurine S-methyltransferase: T1 sequence (P51580 1-245 Y180F)
In the case of B1, the “thermal melting temperature, circular dichroism, no ligand” value (from here on “thermal melting temperature … no ligand”) [10] is reported as 41.4 ± 1.1 °C and the “in vitro enzyme functionality” value [11] is reported as “fully functional; also recorded: normal functionality”.

B2: TPMT*8: naturally occurring TPMT variant, R215H, purified recombinant protein (protein, UniProt P51580 1-245, looked up, variant R215H)
Thiopurine S-methyltransferase: T1 sequence (P51580 1-245 Y180F) with F180Y, R215H
In the case of B2, the “reported in vivo enzyme activity class” value [12] is given as “intermediate”, the “thermal melting temperature … no ligand” value [10] is given as 46.5 ± 0.4 °C and the “in vitro enzyme functionality” value [11] is given as “fully functional; also recorded: normal functionality”.

B3: TPMTwt: recombinant wild-type human thiopurine S-methyltransferase (residues 1–245) (protein, UniProt P51580 1-245, looked up)
Thiopurine S-methyltransferase: T1 sequence (P51580 1-245 Y180F) with F180Y
For B3, the “thermal melting temperature … no ligand” value [10] was 46.4 ± 0.6 °C.
